Screening data deposited in PubChem by several laboratories.
SENP8 block-1: SENP8 protease inhibition; purified SENP8, Z-RLRGG-aminoluciferin cleavage, luminescence; inhibition, % at 10 µM; hit rate 1.2% among 330,000; Q96LD8; in the data active = inhibition above about 50%
Target sequence (Q96LD8 whole entry, looked up): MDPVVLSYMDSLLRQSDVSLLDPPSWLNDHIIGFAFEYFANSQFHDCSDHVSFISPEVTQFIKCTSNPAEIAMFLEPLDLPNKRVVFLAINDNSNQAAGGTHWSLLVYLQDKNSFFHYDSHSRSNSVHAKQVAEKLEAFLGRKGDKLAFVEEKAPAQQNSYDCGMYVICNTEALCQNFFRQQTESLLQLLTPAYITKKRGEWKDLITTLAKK
SENP1 inh: SENP1 (human) catalytic domain inhibition; Q9P0U3; recombinant SENP1 catalytic domain, CyPet-SUMO1-YPet FRET cleavage; inhibition, % at 10 µM; hit rate 0.21% among 360,000; AID 624204;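 active = inhibition at least 30% at 10 µM, raw YFP signal under a set limit, fluorescence ratio 0.5 to 1.5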;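 note: 0% = enzyme with DMSO and 100% = no enzyme wells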
Target sequence (Q9P0U3 419-644 limits assumed): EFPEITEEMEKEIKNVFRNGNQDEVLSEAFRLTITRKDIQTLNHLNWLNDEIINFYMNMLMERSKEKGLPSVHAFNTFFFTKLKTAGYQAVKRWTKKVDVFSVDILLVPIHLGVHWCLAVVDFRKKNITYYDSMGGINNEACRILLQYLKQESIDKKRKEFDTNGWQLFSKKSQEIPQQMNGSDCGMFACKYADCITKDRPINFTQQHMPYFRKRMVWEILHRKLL
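Test system: hSENP1 catalytic domain, recombinant; Amount: 20 pM final SENP1 enzyme; Medium: Tris pH 8 buffer plus EDTA, NaCl, BME, BSA, NP40, catalase; Schedule: 50 min enzyme reaction, room temperature, light-protected; Technique: FRET fluorescence in CFP and YFP emission channels; Controls: no-enzyme wells low, DMSO-plus-enzyme wells high control.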
SENP6 block: inhibitors of human SENP6 protease | AID 2599 | hit rate 1.8% among 330,000 | inhibition, % at 10 µM | Q9GZR1 | Recombinant SENP6 catalytic domain, aminoluciferin luminescence;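 active = inhibition above about 50% at the single tested dose, limit read from the data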;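 note: plate controls were DMSO wells with enzyme for no effect and DMSO wells lacking enzyme for full effect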
Platelet DG rel: modulates dense granule release in human platelets. human platelet-rich plasma, SFLLRN dense granule ATP release, luminescence. inhibition, %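 (compounds screened at 7.5 µM in platelet-rich plasma)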. hit rate 0.22% among 300,000. AID 1663;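 active = mean replicate score, as percent of positive control, at or above 50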
SENP7 block: inhibitors of human SENP7 protease | recombinant SENP7, Z-RLRGG-aminoluciferin luminescence, 40 min | inhibition, % at 5 µM | hit rate 1.5% among 330,000 | AID 434973;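 active = inhibition above about 50% at the single test dose, limit read from the data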;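 note: plate controls were DMSO with enzyme for no effect and no enzyme buffer wells for full effect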
SENP8 block-2: blocks human SENP8 cleavage of Nedd8 substrate. hit rate 0.64% among 360,000. inhibition, % at 20 µM. recombinant SENP8, Nedd8 substrate fluorescence; in the data active = inhibition mostly above about 40%, no sharp cut-off; inactive = mostly below about 27%
Numbers without * were called inactive; / = no result given. The list is not random: actives were taken first. Their share in the collection is about 2.6%.

SMILES	SENP8 block-1	SENP1 inh	SENP6 block	Platelet DG rel	SENP7 block	SENP8 block-2
Cc1cc(=O)n2[nH]c(N)c(N=Nc3ccccc3F)c2n1	85*	2	94*	8	86*	32
O=C(O)c1ccc(N/N=C/C=C/c2ccccc2)cc1	95*	-32	98*	25	92*	-216
O=C1OC(O)c2cccc3cccc1c23 (stereo not drawn)	/	-3	/	/	/	-190
O=C1/C(=N\S(=O)(=O)c2cccs2)C([n+]2ccccc2)=C([O-])c2ccccc21	39	0	69*	0	41	105*
Cc1ccccc1CNC(=O)c1csc([C@H]2C[C@H](O)[C@@H](CO)O2)n1	/	-1	/	/	/	22
N#CNc1nc(O)cc(=O)[nH]1	7	29*	21	1	-1	-53
CC(=O)Nc1nc(C)c(-c2csc(Nc3ccccn3)n2)s1	74*	1	87*	0	79*	-306
CCCCCNC(=O)C1C(=O)Nc2ccccc2C(=O)N1c1ccc(OC)cc1 (stereo not drawn)	/	-1	/	/	/	-12
COc1ccc(OC)c(N/C(C)=C/C(=O)c2ccccc2)c1	-6	0	7	-2	2	26
COCCCNC(=O)c1cccc2c(-c3ccnn3C)coc12	/	-3	/	/	/	5
Cc1cc(SCC(=O)NCC2CCCO2)nc2ccccc12 (stereo not drawn)	-5	57*	5	6	-6	-11
CC(C)CN=Cc1c(O)c([N+](=O)[O-])cc2oc3c(c12)CCCC3	17	32*	23	-12	8	31
CCNC(=S)N/N=C1\C(=O)c2cccc3cccc1c23	-1	4	-11	-4	-1	44*
O=C(COC(=O)c1cc(=O)[nH]c(=O)[nH]1)Nc1ccccc1F	18	3	-13	/	-2	-3
COc1ccc(/C=C/c2nc3sc4c(c3c(=O)o2)CCC4)cc1	9	9	17	15	12	-11
Cc1cccc(NC(=O)CCCNC(=O)c2ccc(Cl)cc2)n1	-1	1	5	54*	-1	4
CCNc1nnc(SCC(=O)N2c3ccccc3NC(=O)CC2C)s1 (stereo not drawn)	3	2	-5	/	8	11
Cc1csc(NC(=O)c2cnc3ccccc3n2)n1	2	3	20	10	12	4
CCCCn1c(NC(=O)c2ccc(F)cc2)c(C#N)c2nc3ccccc3nc21	95*	/	92*	-1	19	/
CN(C)c1ccc(/C=C(\C#N)c2ccccc2)cc1	/	-107	/	/	/	13
CC(C)(C)Nc1nc(-c2ccc3c(c2)CCN3C(=O)C2CC2)cs1	-6	-2	-4	0	-7	8
Cc1cc(C)n(-c2ccc(C(=O)OCC(=O)Nc3ccc(S(N)(=O)=O)cc3)cc2)n1	-14	-2	-9	/	-4	13
CC(=O)c1ccc(NC(=S)Nc2cccc3cnccc23)cc1	92*	-16	87*	-3	61*	-318
CCOc1ccc(CCNC(=O)c2ccc3c(=O)[nH]c4c(C(=O)NC(C)C)sc(=S)n4c3c2)cc1	0	48*	3	-12	4	9
O=C(Nc1cccc(Cl)c1)c1ccc2c(=O)n3c(nc2c1)CCCCC3	64*	-1	84*	6	80*	-5
SMILES	SENP8 block-1	SENP1 inh	SENP6 block	Platelet DG rel	SENP7 block	SENP8 block-2
COc1ccc(NC(=S)NC(=O)c2cccnc2)cc1	1	0	-2	0	4	16
C/C(=N/NC(=O)c1cc2ccccc2cc1O)c1ccco1	52*	28	74*	19	47	-74
O=C(CSc1nnc(NC(=O)c2ccccc2Cl)s1)Nc1ccc2c(c1)oc1ccccc12	32	/	37	11	82*	/
CCOC(=O)c1[nH]cnc1N=Nc1c(O)ccc2ccccc12	/	62*	/	6	/	10
Cc1ccccc1C(=O)OCn1nnc2ccccc2c1=O	9	0	32	92*	5	8
Cc1ccsc1/C=N\NC(=O)c1n[nH]c2c1CCC2	85*	3	92*	36	93*	11
